Data: ChEMBL document CHEMBL3621200, “Toward the discovery of dual HCMV-VZV inhibitors: Synthesis, structure activity relationship analysis, and cytotoxicity studies of long chained 2-uracil-3-yl-N-(4-phenoxyphenyl)acetamides” (Bioorg Med Chem, 2015)
The source made the active and inactive calls. The calls are words filed in the database; no cut-off is given here.

Experiments:
HEL = assay: Cytotoxicity against human cytomegalovirus infected HEL cells assessed as cell growth inhibition incubated for 3 days by coulter counter method; format: cell-based; conditions: 72 h
How it was run: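 HEL cells were seeded at 5 × 10^3 cells/well and left to adhere and proliferate for 24 h, then compound-containing medium was added. After 3 days at 37 °C, cells were counted with a Coulter counter.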

[1] = Cytotoxicity against human cytomegalovirus infected HEL cells assessed as alteration of cell morphology incubated for 3 days by microscopy; format: cell-based; conditions: HEL cells infected with human cytomegalovirus
How it was run: (§1)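 Cytotoxicity was given as the minimum cytotoxic concentration (MCC): the compound concentration causing a microscopically detectable change in HEL cell morphology.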

Human betaherpesvirus 5 [2] = assay: Antiviral activity against human cytomegalovirus Davis infected in HEL cells assessed as reduction in viral plaque formation; format: functional, organism-based; conditions: Human betaherpesvirus 5, Davis
How it was run: (§2)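 Confluent HEL fibroblasts were infected with 100 PFU of HCMV in the presence of varying compound concentrations. Plaques were counted once plaque formation was complete in untreated infected controls.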

Sindbis virus = assay: Antiviral activity against Sindbis virus; format: functional, organism-based
Human betaherpesvirus 5 [3] = assay: Antiviral activity against human cytomegalovirus AD169 infected in HEL cells assessed as reduction in viral plaque formation; format: functional, organism-based; conditions: Human betaherpesvirus 5, AD169, HEL; how it was run: as §2
Human alphaherpesvirus 1 = assay: Antiviral activity against HSV1 KOS; format: functional, organism-based
How it was run: (§3)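 Confluent cell monolayers in 96-well plates were inoculated with 100 CCID50 of virus together with varying compound concentrations. Cytopathicity was scored once it reached completion in untreated infected controls.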

Influenza A virus = assay: Antiviral activity against Influenza A virus H1N1; format: functional, organism-based
How it was run: (§4)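 Confluent cell monolayers (HEL, Vero, HeLa or MDCK) in 96-well plates were infected with 100 CCID50 of virus in the presence of varying compound concentrations. Cytopathicity was scored once it reached completion in untreated infected controls.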

Vaccinia virus = assay: Antiviral activity against Vaccinia virus Lederle; format: functional, organism-based; conditions: Orthopoxvirus vaccinia; how it was run: as §4
Feline coronavirus = assay: Antiviral activity against Feline coronavirus; format: functional, organism-based
Influenza A virus H3N2 = assay: Antiviral activity against Influenza A virus H3N2; format: functional, organism-based; how it was run: as §4
[4] = test system: Mammalian orthoreovirus 1; assay: Antiviral activity against Reovirus 1; format: functional
Coxsackievirus B4 = assay: Antiviral activity against Human coxsackievirus B4; format: functional, organism-based
Human alphaherpesvirus 2 = assay: Antiviral activity against HSV2 Lyons; format: functional, organism-based; how it was run: as §3
Human respirovirus 3 = assay: Antiviral activity against Parainfluenza 3 virus; format: functional, organism-based
[5] = test system: Human herpesvirus 2 strain G; assay: Antiviral activity against HSV2 G Lyons; format: functional, organism-based
Punta Toro virus = assay: Antiviral activity against Punta Toro virus; format: functional, organism-based
[6] = test system: Human immunodeficiency virus 2; assay: Antiviral activity against HIV2 ROD infected in human CEM cells assessed as reduction in virus- induced cytopathicity incubated for 4 to 5 days by microscopy based virus syncytium formation assay; format: functional, organism-based; conditions: ISOLATE ROD, CCRF-CEM
How it was run: (§5)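 CEM cells at ~3 × 10^5 cells/mL, infected with 100 CCID50 of HIV per mL in the presence of compound dilutions. Incubated 4–5 days at 37 °C in humidified CO2. Syncytium (giant cell) formation scored by microscopy.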

[7] = test system: Human immunodeficiency virus 1; assay: Antiviral activity against HIV1 3B infected in human CEM cells assessed as reduction in virus- induced cytopathicity incubated for 4 to 5 days by microscopy based virus syncytium formation assay; format: functional, organism-based; conditions: CCRF-CEM; how it was run: as §5
[8] = Cytotoxicity against Varicella zoster virus infected HEL cells assessed as alteration of cell morphology incubated for 3 days by microscopy; format: cell-based; conditions: human, HEL cells infected with Varicella zoster virus; how it was run: as §1
Influenza B virus = assay: Antiviral activity against Influenza B virus; format: functional, organism-based; how it was run: as §4
[9] = test system: Vesicular stomatitis virus; assay: Antiviral activity against Vesicular stomatitis virus; format: functional, organism-based; how it was run: as §4

SMILES	MCC at 72 h [1] [µM]	EC50 (Human betaherpesvirus 5 [2]) [µM]	inhibition (Sindbis virus)	EC50 (Human betaherpesvirus 5 [3]) [µM]	inhibition (Human alphaherpesvirus 1)	inhibition (Influenza A virus)	inhibition (Vaccinia virus)	inhibition (Feline coronavirus)	inhibition (Influenza A virus H3N2)	inhibition [4]	inhibition (Coxsackievirus B4)	inhibition (Human alphaherpesvirus 2)	inhibition (Human respirovirus 3)	inhibition [5]	inhibition (Punta Toro virus)	inhibition [6]	inhibition [7]	MCC at 72 h [8] [µM]	inhibition (Influenza B virus)	inhibition [9]	further results
Nc1nc(O)c2ncn(COC(CO)CO)c2n1 [GANCICLOVIR]	> 350	–	–	–	–	–	–	–	–	–	–	–	–	–	–	–	–	–	–	–	CC50 (HEL): ≥ 319 µM
Nc1ccn(C[C@@H](CO)OCP(=O)(O)O)c(=O)n1 [CIDOFOVIR]	> 300	0.84	–	–	–	–	–	–	–	–	–	–	–	–	–	–	–	–	–	–	CC50 (HEL): ≥ 208 µM
O=C(Cn1c(=O)ccn(CCCCCOc2ccc(Br)cc2)c1=O)Nc1ccccc1	20	> 4	inactive	> 4	inactive	inactive	inactive	inactive	inactive	inactive	inactive	inactive	inactive	inactive	inactive	inactive	inactive	≥ 20	inactive	inactive	–
O=C(Cn1c(=O)c(I)cn(CCCCCOc2ccc(Br)cc2)c1=O)Nc1ccc(Oc2ccccc2)cc1	100	> 20	inactive	> 20	inactive	inactive	inactive	inactive	inactive	inactive	inactive	inactive	inactive	inactive	inactive	inactive	inactive	> 100	inactive	inactive	–
O=C(Cn1c(=O)ccn(Cc2ccc(Oc3ccc(Br)cc3)cc2)c1=O)Nc1ccc(Oc2ccccc2)cc1	4	> 0.8	inactive	> 0.8	inactive	inactive	inactive	inactive	inactive	inactive	inactive	inactive	inactive	inactive	inactive	inactive	inactive	20	inactive	inactive	–
O=C(Cn1c(=O)ccn(CCCCCOc2ccc(Br)cc2)c1=O)Nc1ccc(OCc2ccccc2)cc1	≥ 20	4	inactive	> 20	inactive	inactive	inactive	inactive	inactive	inactive	inactive	inactive	inactive	inactive	inactive	inactive	inactive	≥ 20	inactive	inactive	–
O=C(Cn1c(=O)ccn(CCCCCCc2ccccc2)c1=O)Nc1ccc(Oc2ccccc2)cc1	100	> 20	inactive	> 20	inactive	inactive	inactive	inactive	inactive	inactive	inactive	inactive	inactive	inactive	inactive	inactive	inactive	> 100	inactive	inactive	–
O=C(Cn1c(=O)ccn(CCCCCOc2cccc(Br)c2)c1=O)Nc1ccc(Oc2ccccc2)cc1	≥ 100	3.1	inactive	2	inactive	inactive	inactive	inactive	inactive	inactive	inactive	inactive	inactive	inactive	inactive	inactive	inactive	> 100	inactive	inactive	CC50 (HEL): 6.3 µM
N#Cc1ccc(OCCCCCn2ccc(=O)n(CC(=O)Nc3ccc(Oc4ccccc4)cc3)c2=O)cc1	≥ 4	0.44	inactive	0.53	inactive	inactive	inactive	inactive	inactive	inactive	inactive	inactive	inactive	inactive	inactive	inactive	inactive	> 100	inactive	inactive	CC50 (HEL): 4.9 µM
O=C(Cn1c(=O)ccn(CCCCCOc2ccc(Br)cc2)c1=O)Nc1ccc(C(=O)c2ccccc2)cc1	≥ 20	1.64	inactive	1.79	inactive	inactive	inactive	inactive	inactive	inactive	inactive	inactive	inactive	inactive	inactive	inactive	inactive	> 100	inactive	inactive	CC50 (HEL): 5.8 µM
O=C(Cn1c(=O)ccn(CCCCCOc2ccccc2)c1=O)Nc1ccc(Oc2ccccc2)cc1	≥ 20	4	inactive	3.6	inactive	inactive	inactive	inactive	inactive	inactive	inactive	inactive	inactive	inactive	inactive	inactive	inactive	> 100	inactive	inactive	CC50 (HEL): 5.4 µM
O=C(Cn1c(=O)ccn(COCCOCc2ccc(Br)cc2)c1=O)Nc1ccc(Oc2ccccc2)cc1	100	> 20	inactive	> 20	inactive	inactive	inactive	inactive	inactive	inactive	inactive	inactive	inactive	inactive	inactive	inactive	inactive	> 100	inactive	inactive	–
